SENP8 block-1 – inhibitors of human SENP8 protease | Q96LD8 | purified SENP8, Z-RLRGG-aminoluciferin cleavage, luminescence | inhibition, % at 10 µM | 1.2% of 330,000 active | AID 2540; in the data active = inhibition above about 50%
Target sequence (Q96LD8 whole entry, looked up): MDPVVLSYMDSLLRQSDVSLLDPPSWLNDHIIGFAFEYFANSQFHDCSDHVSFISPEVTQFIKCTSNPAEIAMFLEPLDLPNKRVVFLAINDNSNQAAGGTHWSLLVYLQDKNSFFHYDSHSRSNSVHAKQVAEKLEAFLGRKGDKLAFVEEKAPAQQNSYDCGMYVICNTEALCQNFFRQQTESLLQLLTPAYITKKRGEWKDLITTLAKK
SENP6 inh – SENP6 protease inhibition | Recombinant SENP6 catalytic domain, aminoluciferin luminescence | 1.8% of 330,000 active | inhibition, % at 10 µM | AID 2599;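 active = inhibition above about 50% at the single tested dose, limit read from the data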
SENP1 FRET inh – inhibitors of human SENP1 SUMO protease catalytic domain | 0.21% of 360,000 active | recombinant SENP1 catalytic domain, CyPet-SUMO1-YPet FRET cleavage | Q9P0U3 | inhibition, % at 10 µM;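 active = inhibition at least 30% at 10 µM, raw YFP signal under a set limit, fluorescence ratio 0.5 to 1.5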
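System: Recombinant human SENP1 catalytic domain, His6-tagged | Incubation: Enzyme reaction for 50 min at room temperature, dark | Medium: Tris pH 8 with BME, BSA, NP40 and catalase | Also added: 25 nM SUMO1 FRET substrate | Compound: 10 µM single point, 0.5% DMSO | Measured by: FRET fluorescence in CFP and YFP emission channels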
SENP7 inh – blocks the human protease SENP7; Q9BQF6; recombinant SENP7, Z-RLRGG-aminoluciferin luminescence, 40 min; inhibition, % at 5 µM; 1.5% of 330,000 active; AID 434973;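 active = inhibition above about 50% at the single test dose, limit read from the data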
Target sequence (Q9BQF6 706-1050 limits assumed): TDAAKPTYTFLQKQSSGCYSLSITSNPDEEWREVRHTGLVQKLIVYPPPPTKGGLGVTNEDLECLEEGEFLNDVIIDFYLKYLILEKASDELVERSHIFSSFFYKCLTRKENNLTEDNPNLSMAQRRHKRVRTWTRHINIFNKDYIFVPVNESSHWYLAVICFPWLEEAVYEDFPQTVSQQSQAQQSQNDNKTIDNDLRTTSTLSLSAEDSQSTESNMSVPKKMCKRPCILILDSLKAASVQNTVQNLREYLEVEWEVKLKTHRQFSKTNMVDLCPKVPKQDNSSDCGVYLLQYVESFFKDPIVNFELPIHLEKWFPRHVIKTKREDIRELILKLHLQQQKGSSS
SENP8 block-2 – SENP8 (human) protease inhibition; Q96LD8; recombinant SENP8, Nedd8 substrate fluorescence; inhibition, % at 20 µM; 0.64% of 360,000 active; in the data active = inhibition mostly above about 40%, no sharp cut-off; inactive = mostly below about 27%
SENP8 confirm – confirmation of human SENP8 protease inhibitors; 40% of 6,200 active; Recombinant SENP8, Z-RLRGG-aminoluciferin luminescence, 60 min; shares compounds with SENP7 inh; AID 488912; inhibition, % at 12.5 µM;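 active = mean inhibition across replicates above about 50%, limit read from the data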
SENP6 confirm – human SENP6 inhibition, confirmed | shares compounds with SENP7 inh | recombinant SENP6, Z-RLRGG-aminoluciferin luminescence | inhibition, % at 12.5 µM | 58% of 6,200 active
SENP7 confirm – human SENP7 inhibition, confirmed; shares compounds with SENP7 inh; recombinant SENP7, Z-RLRGG-aminoluciferin luminescence, 40 min; inhibition, % at 12.5 µM; 69% of 6,200 active; AID 488917
Casp3 select – selectivity test for SENP inhibitors: human caspase-3 inhibition; purified caspase-3, Z-DEVD-aminoluciferin luminescence, 60 min; AID 488918; inhibition, % at 12.5 µM; shares compounds with SENP7 inh; 60% of 6,200 active;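 active = mean inhibition above about 50%, limit read from the data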
Luc interf – interferes with luciferase luminescence in SENP counter-screen. Pre-incubated SENP8/Z-RLRGG-aminoluciferin, luciferase luminescence interference. AID 488919. inhibition, % at 12.5 µM. shares compounds with SENP7 inh. 39% of 6,200 active;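 active = mean inhibition above about 50% when retested at one dose, limit read from the data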
Each line names hits and unclear results; the compound was inactive in the other large screens (follow-up assays come after a bar, where shown); ! = not active in a repeat. This is a sample that favours compounds with a hit; in the whole collection about 2.5% have one here.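 The calls were made as follows, unless noted: active = mean inhibition above about 50% in the one-dose retest (limit read from the data); inactive = the rest.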

CC(=O)c1c(C)[nH]c(C(=O)Nc2ccc3c(c2)OCCO3)c1C	SENP6 inh 58, SENP7 inh 58 | SENP8 confirm 57 | SENP6 confirm 53 | SENP7 confirm 84 | Casp3 select 75 | Luc interf 60
Fc1ccc(NC(=S)N2N=CCC2c2ccccc2)cc1 (stereo not given)	SENP6 inh 58.5 | SENP8 confirm inactive | SENP6 confirm inactive | SENP7 confirm 66.5 | Casp3 select inactive | Luc interf inactive
COc1ccc(/C=N/NC(=O)c2ccoc2C)cc1O	SENP6 inh 76, SENP7 inh 67 | SENP8 confirm 68 | SENP6 confirm 67 | SENP7 confirm 89 | Casp3 select 90 | Luc interf 73
COc1cc(OC)c(C(=O)O/N=C(\N)c2cccc(C)c2)cc1OC	none
Nc1nc(-c2ccccc2)c(CCCOc2ccc(NC(=O)CBr)cc2)c(=O)[nH]1	none (no result: SENP8 block-1, SENP6 inh, SENP7 inh)
CC1(C)CC(NS(=O)(=O)c2ccc3ccccc3c2)CC(C)(C)N1	none
CCN(CC)S(=O)(=O)c1ccc(N=Nc2c(N)[nH]c(=O)[nH]c2=O)cc1	SENP6 inh 51.6, SENP8 block-2 43.3 | SENP8 confirm inactive | SENP6 confirm inactive | SENP7 confirm inactive | Casp3 select inactive | Luc interf inactive
Cc1noc(C)c1COc1cccc(C(=O)Nc2ccc(OCc3ccccc3)cc2)c1	SENP6 inh 57.1 | SENP8 confirm inactive | SENP6 confirm inactive | SENP7 confirm inactive | Casp3 select inactive | Luc interf inactive
O=C(Nc1nnc(CCc2ccccc2)s1)c1cccc(F)c1	SENP7 inh 61 | SENP8 confirm inactive | SENP6 confirm inactive | SENP7 confirm inactive | Casp3 select inactive | Luc interf inactive
Cc1cc(C)c(S(=O)(=O)c2ccc(Cl)cc2C)c(Cl)n1	none
C[C@@H]1CN([C@H](C)CO)C(=O)c2cc(Br)cnc2O[C@@H]1CN(C)C(=O)c1ccccc1	none (no result: SENP8 block-1, SENP6 inh, SENP7 inh)
Cc1cc(N)n(-c2cc(C)c3ccccc3n2)n1	SENP8 block-1 73, SENP6 inh 79, SENP7 inh 81 | SENP8 confirm inactive | SENP6 confirm 71 | SENP7 confirm 93 | Casp3 select 79 | Luc interf 70
O=C(N/N=C/c1ccc(C(F)(F)F)cc1)c1ccc(O)cc1	none
Cc1csc(NC(=O)c2ccc(N3CCCC3=O)cc2)n1	SENP8 block-1 63, SENP6 inh 77, SENP7 inh 79 | SENP8 confirm inactive | SENP6 confirm inactive | SENP7 confirm 63 | Casp3 select 85 | Luc interf inactive
O=C1COc2ccc(OCc3ccc(F)cc3)cc21	SENP6 inh 71.2, SENP7 inh 63.6 | SENP8 confirm 68.0 | SENP6 confirm 67.3 | SENP7 confirm 89.2 | Casp3 select 76.2 | Luc interf 50.0
Cc1cccc(-c2ccc3c(c2)C2CC3CCN2Cc2ccc3c(c2)OCO3)c1 (stereo not given)	none (no result: SENP8 block-1, SENP6 inh, SENP7 inh)
O=C(COC(=O)c1ccc(Br)o1)NCc1ccc2c(c1)OCO2	none
c1ccc(CNc2ccc3ccccc3n2)nc1	SENP8 block-1 86, SENP6 inh 87 | SENP8 confirm 88 | SENP6 confirm 89 | SENP7 confirm 99 | Casp3 select 92 | Luc interf 91
COc1cc(N/N=C/c2ccccc2O)ncn1	SENP6 inh 74.5, SENP7 inh 71.0 | SENP8 confirm 63.1 | SENP6 confirm 63.1 | SENP7 confirm 88.9 | Casp3 select 74.6 | Luc interf 59.4
O=C(NCCCN1CCCC1)Nc1ccccc1[N+](=O)[O-]	none
O=S1(=O)CC(N2CCN(CCO)CC2)CN1C1CCCCC1 (stereo not given)	none (no result: SENP8 block-1, SENP6 inh, SENP7 inh)
Nc1c2c(nc3sc4c(c13)CCCC4)-c1ccccc1CC2	SENP8 block-1 92, SENP6 inh 92, SENP7 inh 90 | SENP8 confirm inactive | SENP6 confirm 93 | SENP7 confirm 96 | Casp3 select 82 | Luc interf inactive
NCC(=O)Nc1ccc(Cl)cc1C(=O)c1ccc[nH]1	none
CN(Cc1cnn(C)c1)Cc1nc(Cc2ccccc2Cl)no1	none
Cc1cccc(/C(N)=N/OC(=O)CCCc2ccccc2)c1	SENP6 inh 60 | SENP8 confirm inactive | SENP6 confirm 52 | SENP7 confirm 85 | Casp3 select 68 | Luc interf inactive
COc1ccccc1N(/N=C1\Sc2ccccc2C1=O)C(C)=O	SENP8 block-1 79, SENP6 inh 92 | SENP8 confirm inactive | SENP6 confirm 83 | SENP7 confirm 66 | Casp3 select inactive | Luc interf inactive
CCOC(=O)c1ccc(NCc2cccnc2)cc1	none
O=[N+]([O-])c1ccc(-c2csc(N3CCCCCC3)n2)cc1	none
c1ccc(-c2n[nH]c(-c3ccccn3)n2)nc1	SENP6 inh 66!, SENP7 inh 59 | SENP8 confirm 53 | SENP6 confirm 51 | SENP7 confirm 78 | Casp3 select 84 | Luc interf 61
CCCN1CCC(NC(=O)Nc2ccc([N+](=O)[O-])cc2)CC1	none
O=C(Nc1nnc(CCc2ccccc2)s1)c1ccccc1F	SENP6 inh 51 | SENP8 confirm inactive | SENP6 confirm inactive | SENP7 confirm 58 | Casp3 select inactive | Luc interf inactive
O=C(O)CNc1nc(NCc2ccc(Cl)cc2)ccc1[N+](=O)[O-]	none (no result: SENP8 block-1, SENP6 inh, SENP7 inh)
C/C(CCc1ccc2c(c1)OCO2)=N\N=C1\NC(=O)CC(C(=O)Nc2ccc(Cl)cc2)S1 (stereo not given)	none
COc1ccc(C(=O)Nc2ccc3nc(C)sc3c2)cc1OC	SENP7 inh 73 | SENP8 confirm 57 | SENP6 confirm 57 | SENP7 confirm 87 | Casp3 select 80 | Luc interf 71
COc1ccc(N2CCN(C(=O)C(Cc3ccccc3)NC(=O)c3ccccc3)CC2)cc1 (stereo not given)	none (no result: SENP8 block-1, SENP6 inh, SENP7 inh)
Cc1cc(=O)[nH]c(S/C=C/c2ccccc2)n1	SENP8 block-1 76.7, SENP6 inh 63.6, SENP7 inh 90.0 | SENP8 confirm 88.7 | SENP6 confirm 90.2 | SENP7 confirm 98.4 | Casp3 select 94.2 | Luc interf 89.2
CC1=NN(C(N)=S)C(=O)C1N=Nc1ccc(Cl)cc1Cl (stereo not given)	SENP8 block-1 94, SENP6 inh 91 | SENP8 confirm 81 | SENP6 confirm 86 | SENP7 confirm 94 | Casp3 select 72 | Luc interf 67
